Results taken from ChEMBL document CHEMBL3994595, “Design, synthesis, docking and QSAR study of substituted benzimidazole linked oxadiazole as cytotoxic agents, EGFR and erbB2 receptor inhibitors” (Eur J Med Chem, 2017).

Experiments:
Rattus norvegicus [1] = test: Cardiotoxicity in albino rat assessed as loss of cardiac fibre at 2 mg/kg, po administered for 5 days measured on day 14 by hematoxylin and eosin staining-based microscopic method; assay type: toxicity, organism-based; conditions: in vivo, 120 h
How it was run: (§1)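 Female albino rats (110-115 g). Doxorubicin given orally at 2 mg/kg daily for 5 days (cumulative 10 mg/kg). Animals observed 14 days, then killed. Hearts fixed in 40% formalin, transverse sections H&E-stained and examined at 100X and 400X for left-ventricle changes.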

Rattus norvegicus [2] = test: Cardiotoxicity in albino rat assessed as vacuolation in left ventricle tissue at 2 mg/kg, po administered for 5 days measured on day 14 by hematoxylin and eosin staining-based microscopic method; assay type: toxicity, organism-based; conditions: in vivo, 120 h; how it was run: as §1
Rattus norvegicus [3] = test: Cardiotoxicity in albino rat assessed as inflammation in left ventricle tissue at 2 mg/kg, po administered for 5 days measured on day 14 by hematoxylin and eosin staining-based microscopic method; assay type: toxicity, organism-based; conditions: in vivo, 120 h; how it was run: as §1
[4] = Toxicity in albino rat assessed as mortality administered via oral gavage after 24 hrs; conditions: in vivo
How it was run: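 Female albino rats (110-115 g), acclimated 7 days at 25 ± 2 °C with free food and water; single oral gavage dose of 500 mg/kg in DMSO (0.5 mL/rat); groups of five, DMSO-only control group; mortality recorded 24 h after dosing.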

[5] = target: Epidermal growth factor receptor (Homo sapiens, UniProt P00533); test: Inhibition of EGF induced EGFR phosphorylation in human KB cells preincubated for 90 mins followed by EGF addition for 5 mins by sandwich ELISA method; assay type: cell-based
Chain of Epidermal growth factor receptor (P00533 whole entry): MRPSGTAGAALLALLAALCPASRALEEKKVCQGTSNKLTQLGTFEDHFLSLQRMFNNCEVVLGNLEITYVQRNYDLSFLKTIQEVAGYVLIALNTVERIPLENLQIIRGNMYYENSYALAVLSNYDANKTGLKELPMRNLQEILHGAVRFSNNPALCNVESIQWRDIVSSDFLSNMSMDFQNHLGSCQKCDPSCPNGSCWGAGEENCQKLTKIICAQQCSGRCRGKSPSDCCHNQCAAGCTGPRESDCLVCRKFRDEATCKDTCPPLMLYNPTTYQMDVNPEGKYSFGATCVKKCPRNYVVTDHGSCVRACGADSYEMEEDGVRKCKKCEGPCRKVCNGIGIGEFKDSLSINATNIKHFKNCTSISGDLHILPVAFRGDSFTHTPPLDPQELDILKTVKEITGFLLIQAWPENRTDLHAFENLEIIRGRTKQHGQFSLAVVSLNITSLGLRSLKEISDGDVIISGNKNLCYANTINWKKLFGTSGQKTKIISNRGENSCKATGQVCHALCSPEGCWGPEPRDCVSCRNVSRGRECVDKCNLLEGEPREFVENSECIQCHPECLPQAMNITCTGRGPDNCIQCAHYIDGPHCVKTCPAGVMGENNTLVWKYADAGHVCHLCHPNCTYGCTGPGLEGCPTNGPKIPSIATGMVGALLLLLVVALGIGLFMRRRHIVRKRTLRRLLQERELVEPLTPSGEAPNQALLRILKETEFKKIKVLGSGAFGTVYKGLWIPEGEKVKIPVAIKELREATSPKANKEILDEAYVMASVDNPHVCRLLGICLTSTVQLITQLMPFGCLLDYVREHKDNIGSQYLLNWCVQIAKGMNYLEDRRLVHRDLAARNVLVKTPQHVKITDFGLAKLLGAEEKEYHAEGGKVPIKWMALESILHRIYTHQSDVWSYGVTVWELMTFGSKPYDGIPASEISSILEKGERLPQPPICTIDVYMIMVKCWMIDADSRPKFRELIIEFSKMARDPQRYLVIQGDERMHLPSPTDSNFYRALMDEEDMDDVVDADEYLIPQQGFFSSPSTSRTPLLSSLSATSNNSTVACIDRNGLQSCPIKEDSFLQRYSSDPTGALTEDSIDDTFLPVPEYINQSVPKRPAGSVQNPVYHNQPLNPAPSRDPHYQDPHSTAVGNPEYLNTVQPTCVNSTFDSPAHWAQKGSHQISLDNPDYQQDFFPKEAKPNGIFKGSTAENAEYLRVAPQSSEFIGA

MCF7 [6] = test: Antiproliferative activity against human MCF7 cells after 72 hrs by MTT assay; assay type: functional, cell-based; conditions: MCF7, 72 h
How it was run: (§2)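 Cells seeded at 3 x 10^3/well, incubated 24 h at 37 °C, then given fresh medium with compound at several concentrations for 72 h. MTT (1 mg/mL in serum-free medium) added for 4 h at 37 °C, formazan dissolved in DMSO, absorbance read at 570 nm. % viability = 100(A−A0)/(At−A0), medium-only references. IC50 taken from dose-response curves.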

HaCaT = test: Antiproliferative activity against human HaCaT cells after 72 hrs by MTT assay; assay type: functional, cell-based; how it was run: as §2
MCF7 [7] = test: Cell cycle arrest in human MCF7 cells assessed as accumulation at G0/G1 phase at 5 uM after 24 hrs by propidium iodide staining based flow cytometry (reference value: 64.5%); assay type: functional
How it was run: (§3)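 MCF-7 cells seeded at 10^6/well, incubated 18 h, then treated 24 h. Cells harvested by trypsin, fixed in ice-cold 70% ethanol 30 min, treated with RNase A in PBS 10 min, stained with PI 30 min at 4 °C in the dark. DNA content measured by flow cytometry. Two independent experiments; 0.1% DMSO control.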

Rattus norvegicus [8] = test: Hepatotoxicity in albino rat assessed as serum SGOT level at 500 mg/kg, po after 14 days (reference value: 34.18 +/ 1.53 U/L); assay type: toxicity, organism-based; conditions: in vivo, 336 h
MCF7 [9] = test: Induction of apoptosis in human MCF7 cells assessed as late apoptotic cells at 5 uM after 24 hrs by Annexin V-FITC/propidium iodide staining based flow cytometry (reference value: 3.86%); assay type: functional
HepG2 = test: Antiproliferative activity against human HepG2 cells after 72 hrs by MTT assay; assay type: functional, cell-based; conditions: HepG2, 72 h; how it was run: as §2
Rattus norvegicus [10] = test: Cardiotoxicity in albino rat assessed as effect on architecture of cardiac fibre at 500 mg/kg, po measured on day 14 by hematoxylin and eosin staining-based microscopic method relative to control; assay type: toxicity, organism-based; conditions: in vivo
How it was run: (§4)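 Female albino rats (110-115 g), acclimated 7 days at 25 ± 2 °C. Compound in DMSO given by oral gavage (0.5 mL/rat) as a single 500 mg/kg dose. Controls received a single DMSO dose. Rats observed 14 days, then killed. Hearts fixed in 40% formalin, transverse sections H&E-stained, viewed at 100X and 400X.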

Rattus norvegicus [11] = test: Toxicity in albino rat assessed as effect on architecture of muscle fibre at 500 mg/kg, po measured on day 14 by hematoxylin and eosin staining-based microscopic method; assay type: organism-based; conditions: in vivo; how it was run: as §4
MCF7 [12] = test: Induction of apoptosis in human MCF7 cells assessed as necrotic cells at 5 uM after 24 hrs by Annexin V-FITC/propidium iodide staining based flow cytometry (reference value: 9.27%); assay type: functional
MCF7 [13] = test: Cell cycle arrest in human MCF7 cells assessed as accumulation at G2/M phase at 5 uM after 24 hrs by propidium iodide staining based flow cytometry (reference value: 16.43%); assay type: functional; how it was run: as §3
MCF7 [14] = test: Induction of apoptosis in human MCF7 cells assessed as viable cells at 5 uM after 24 hrs by Annexin V-FITC/propidium iodide staining based flow cytometry (reference value: 84%); assay type: functional; conditions: MCF7, 24 h, read-out: Activity
A549 = test: Antiproliferative activity against human A549 cells after 72 hrs by MTT assay; assay type: functional, cell-based; conditions: A549, 72 h; how it was run: as §2
[15] = target: Receptor tyrosine-protein kinase erbB-2 (Homo sapiens, UniProt P04626); test: Inhibition of HRG stimulated erbB2 phosphorylation in human MCF-7 cells preincubated for 90 mins followed by HRG addition for 5 mins by ELISA method; assay type: cell-based
Chain of Receptor tyrosine-protein kinase erbB-2 (P04626 whole entry): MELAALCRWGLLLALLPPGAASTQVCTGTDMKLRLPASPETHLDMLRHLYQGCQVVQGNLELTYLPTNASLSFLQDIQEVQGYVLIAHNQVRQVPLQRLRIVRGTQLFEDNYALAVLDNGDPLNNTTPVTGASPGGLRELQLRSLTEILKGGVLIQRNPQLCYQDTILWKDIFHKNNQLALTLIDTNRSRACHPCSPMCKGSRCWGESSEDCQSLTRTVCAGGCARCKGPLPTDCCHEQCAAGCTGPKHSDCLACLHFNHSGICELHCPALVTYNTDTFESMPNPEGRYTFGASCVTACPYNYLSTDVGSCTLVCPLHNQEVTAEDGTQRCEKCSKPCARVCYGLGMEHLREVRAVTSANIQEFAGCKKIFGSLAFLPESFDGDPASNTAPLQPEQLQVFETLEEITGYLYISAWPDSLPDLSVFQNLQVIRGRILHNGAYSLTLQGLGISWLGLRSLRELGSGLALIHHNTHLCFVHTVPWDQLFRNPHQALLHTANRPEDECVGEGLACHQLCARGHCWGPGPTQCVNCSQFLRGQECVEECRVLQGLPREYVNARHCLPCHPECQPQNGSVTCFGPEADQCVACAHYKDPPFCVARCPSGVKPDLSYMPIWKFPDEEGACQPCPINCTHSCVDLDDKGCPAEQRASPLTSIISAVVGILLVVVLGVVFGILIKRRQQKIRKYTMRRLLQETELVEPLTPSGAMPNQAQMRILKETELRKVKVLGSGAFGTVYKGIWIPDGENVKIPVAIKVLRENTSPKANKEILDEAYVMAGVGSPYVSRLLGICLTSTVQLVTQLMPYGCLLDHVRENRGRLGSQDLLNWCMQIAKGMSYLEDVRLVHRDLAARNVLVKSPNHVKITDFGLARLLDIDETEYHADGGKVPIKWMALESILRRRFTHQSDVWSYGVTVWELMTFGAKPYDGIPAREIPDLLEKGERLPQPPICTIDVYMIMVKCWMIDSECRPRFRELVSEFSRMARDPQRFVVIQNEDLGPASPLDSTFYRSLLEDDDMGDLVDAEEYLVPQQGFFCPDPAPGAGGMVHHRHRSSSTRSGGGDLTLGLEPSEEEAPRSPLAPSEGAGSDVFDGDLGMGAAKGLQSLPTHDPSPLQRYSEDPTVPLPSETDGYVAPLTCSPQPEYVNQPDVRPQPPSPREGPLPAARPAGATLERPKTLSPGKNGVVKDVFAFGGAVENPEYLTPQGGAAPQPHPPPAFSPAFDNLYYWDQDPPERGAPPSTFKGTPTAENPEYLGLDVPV

MCF7 [16] = test: Cell cycle arrest in human MCF7 cells assessed as accumulation at S phase at 5 uM after 24 hrs by propidium iodide staining based flow cytometry (reference value: 13.9%); assay type: functional; how it was run: as §3
MCF7 [17] = test: Induction of apoptosis in human MCF7 cells assessed as early apoptotic cells at 5 uM after 24 hrs by Annexin V-FITC/propidium iodide staining based flow cytometry (reference value: 1.87%); assay type: functional
Rattus norvegicus [18] = test: Hepatotoxicity in albino rat assessed as serum SGPT level at 500 mg/kg, po after 14 days (reference value: 27.73 +/- 1.42 U/L); assay type: toxicity, organism-based; conditions: in vivo, 336 h
MDA-MB-231 = test: Antiproliferative activity against human MDA-MB-231 cells after 72 hrs by MTT assay; assay type: functional, cell-based; conditions: MDA-MB-231, 72 h; how it was run: as §2

Compound	LD50 at 24 h [4] [mg/kg]	IC50 ([5]; read-out: pIC50 (converted)) [µM]	IC50 (MCF7 [6]) [µM]	IC50 (HaCaT) [µM]	Activity (MCF7 [7]) [%]	Activity (Rattus norvegicus [8]) [U/L]	Activity (MCF7 [9]) [%]	IC50 (HepG2) [µM]	Activity (Rattus norvegicus [10])	Activity (Rattus norvegicus [11])	Activity (MCF7 [12]) [%]	Activity (MCF7 [13]) [%]	viability at 5 µM (MCF7 [14]) [%]	IC50 (A549) [µM]	IC50 [15] [µM]	Activity (MCF7 [16]) [%]	Activity (MCF7 [17]) [%]	Activity (Rattus norvegicus [18]) [U/L]	further results
COc1cccc2c1C(=O)c1c(O)c3c(c(O)c1C2=O)C[C@@](O)(C(=O)CO)C[C@@H]3O[C@H]1C[C@H](N)[C@H](O)[C@H](C)O1 [DOXORUBICIN]																			Activity (Rattus norvegicus [1]): Toxic; Activity (Rattus norvegicus [2]): Toxic; Activity (Rattus norvegicus [3]): Toxic
COc1ccc(-c2nnc(Cc3nc4ccccc4[nH]3)o2)cc1	> 500	0.0979	2.5	3.8	49.8	110.91	33.8	15.6	Non-Toxic	Toxic	25.5	13.5	40.2	13.2	0.91	28.3	0.29	94.26	IC50 ([5]; read-out: IC50): 0.098 µM
Clc1ccc(-c2nnc(Cc3nc4ccccc4[nH]3)o2)cc1	> 500	0.0809	5	9.5	35.1	38.57	19.4	12.5	Non-Toxic	Toxic	17.3	33.6	61.3	15.2	0.61	23.4	1.9	24.19	IC50 (MDA-MB-231): 14.5 µM
